We go through six compounds from BindingDB's records for doi:10.1021/jm800174p (University of Minnesota, 2009).

Molecules are shown by their SMILES. pKi: −log10 of the molar value.

Chain of Mu-type opioid receptor (P35372 whole entry): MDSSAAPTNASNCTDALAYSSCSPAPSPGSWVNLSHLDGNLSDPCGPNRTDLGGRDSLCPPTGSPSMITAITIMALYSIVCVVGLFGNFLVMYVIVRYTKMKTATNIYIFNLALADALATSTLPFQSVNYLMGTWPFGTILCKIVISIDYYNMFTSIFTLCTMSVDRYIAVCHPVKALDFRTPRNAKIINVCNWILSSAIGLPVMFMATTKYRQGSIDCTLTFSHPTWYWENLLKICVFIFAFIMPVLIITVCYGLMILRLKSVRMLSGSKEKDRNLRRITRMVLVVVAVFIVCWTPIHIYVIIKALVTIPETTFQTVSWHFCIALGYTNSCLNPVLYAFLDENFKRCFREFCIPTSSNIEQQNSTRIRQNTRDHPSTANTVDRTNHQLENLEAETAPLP

The target of one assay is Mu-type opioid receptor (Homo sapiens, UniProt P35372). In words: Displacement of [3H]DAMGO from mu opioid receptor expressed in CHO cells. The method, boiled down:
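Membranes came from CHO cells stably expressing MOP receptor alone or with CCK2 receptor. They were incubated with [3H]DAMGO (0.4 nM) plus increasing unlabeled ligand for 2 h at room temperature in KRH, pH 7.4, with 0.2% BSA and soybean trypsin inhibitor. Nonspecific binding was set with 1 μM DAMGO. Samples were filtered on PEI-soaked GF/C and scintillation counted; Ki and Bmax (pmol/mg protein) came from LIGAND analysis. Mean±S.E.M., 3-5 experiments.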
Background: Displacement assays read how much labelled ligand stays bound in the presence of the test substance.
Broadly, the pKi is −log10 of the Ki, conventionally taken in molar units. A low value points to a high Ki. The compound `CNC(=O)COCC(=O)NCCCCNC(=O)COCC(=O)N[C@H]1CC[C@@]2(O)[C@H]3Cc4cc(O)cc5c4[C@@]2(CCN3C)[C@H]1O5` [2-({[(1S,5R,13R,14S,17S)-9,17-dihydroxy-4-methyl-12-oxa-4-azapentacyclo[9.6.1.0^{1,13}.0^{5,17}.0^{7,18}]octadeca-7(18),8,10-trien-14-yl]carbamoyl}methoxy)-N-(4-{2-[(methylcarbamoyl)methoxy]acetamido}butyl)acetamide] had a pKi of 7.53.

Target in a further assay: not listed separately
In words: Displacement of [3H]DAMGO from CCK2R-MOPR coexpressed in CHO cells.
With `C[C@@H](NC(=O)[C@@H](N)Cc1ccc(O)cc1)C(=O)NCC(=O)N(C)[C@@H](Cc1ccccc1)C(=O)NCCO` [[tyrosyl-3,5-3H(N)]-D-Ala2-Mephe4-glyol5-enkephalin], the pKi was 7.96.
`CN1C(=O)[C@H](NC(=O)Nc2cccc(OCCNC(=O)COCC(=O)NNC(=O)COCC(=O)N[C@H]3CC[C@@]4(O)[C@H]5Cc6cc(O)cc7c6[C@@]4(CCN5C)[C@H]3O7)c2)N=C(c2ccccc2)c2ccccc21` [N-{m-[R(+)-1]Ureaphenoxy}ethyldiglycolamidehydrazide-N'-oxymorphyldiglycolamidedihydrazide]: the pKi was 8.41.
Same read-out and setting: to `CN1C(=O)[C@H](NC(=O)Nc2cccc(OCCNC(=O)COCC(=O)NCCCCCCNC(=O)COCC(=O)N[C@H]3CC[C@@]4(O)[C@H]5Cc6cc(O)cc7c6[C@@]4(CCN5C)[C@H]3O7)c2)N=C(c2ccccc2)c2ccccc21` [1-{1-Diglycoldiamide-6-[m-(R(+)-1)ureaphenoxy]ethane}-2-(N-oxymorphyldiglycoldiamide)hexane] belongs 7.79.
Same read-out and setting: for `CN1C(=O)[C@H](NC(=O)Nc2cccc(OCCNC(=O)COCC(=O)N[C@H]3CC[C@@]4(O)[C@H]5Cc6cc(O)cc7c6[C@@]4(CCN5C)[C@H]3O7)c2)N=C(c2ccccc2)c2ccccc21` [N-{m-[R(+)-1]Ureaphenoxy}ethyl-N'-oxymorphyldiglycoldiamide] the value was 7.85; for `CN1C(=O)[C@H](NC(=O)Nc2cccc(OCCNC(=O)COCC(=O)NCCNC(=O)COCC(=O)N[C@H]3CC[C@@]4(O)[C@H]5Cc6cc(O)cc7c6[C@@]4(CCN5C)[C@H]3O7)c2)N=C(c2ccccc2)c2ccccc21` [1-{1-Diglycoldiamide-2-[m-(R(+)-1)ureaphenoxy]ethane}-2-(N-oxymorphyldiglycoldiamide)ethane], 8.14.
